ChEMBL document CHEMBL1817556, “Substituted lactam and cyclic azahemiacetals modulate Pseudomonas aeruginosa quorum sensing” (Bioorg Med Chem, 2011)

Biological target: 3-(3-hydroxydecanoyloxy)decanoate synthase (Pseudomonas aeruginosa (strain ATCC 15692 / PAO1 / 1C / PRS 101 / LMG12228)) (UniProt Q51559)
Assay: Modulation of Pseudomonas aeruginosa lacZ-fused rhlA expressed in Escherichia coli DH5alpha co-expressing Ptac-rhlR at 0.002 mM after 4 hrs by beta-galactosidase assay relative to control
Outline: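 E. coli DH5α carrying pECP61.5 (Ptac-rhlR plus PrhlA-lacZ) was grown overnight in LB with ampicillin 100 μg/ml and diluted to OD600 0.150. It was induced with 1 mM IPTG, and 2 μM C4-HSL plus compound or DMSO were added at OD600 1.0. Cultures were shaken 4 h at 37°C and β-galactosidase read in Miller units. Activity is % of solvent control, triplicates, ≥2 biological repeats, paired two-tailed t-test.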

**Q.** Which Activity does the source give for `CCCC(=O)N[C@H]1CCOC1=O` here?
**A.** Its Activity is 100%.
